For 73 sequences, Tm and folding enthalpy results are on record in the array DNA melting data of Ke et al. (doi:10.1101/2024.01.08.574731).

The nature of data set [1]: melting temperature; fluorescence melt of hairpins on a sequencing array, two-state fit, raised by 9.35 °C to match UV melts. The note with it: sodium 0.088 M. In short, it runs like this:
(§1)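 Bootstrapped two-state fits yielded melting temperature and folding enthalpy for library hairpins. Cy3 fluorescence, with annealed Cy3 and quencher oligos, was imaged on a sequenced MiSeq flow cell in 50 mM Na-HEPES pH 8.0, 25 mM NaCl in 2.5 °C steps up to 60 °C, and normalised to pre-quench Cy3 and to control constructs. Four replicates were combined by inverse variance, and fitted temperatures were raised by 9.35 °C to match UV melts.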

Data set [2] in a line: folding enthalpy; higher = less favourable; fluorescence melt of hairpins on a sequencing array, two-state fit. The note with it: sodium 0.088 M. Summed up: as §1

In the case of GGGTAGGGAAACTTACCC (((((.(....).))))), in data set [1], the Tm was 45.8 °C. In data set [2], the folding enthalpy is -29.5 kcal/mol.
The like results for GGGTATCGAAAGATCCCC (((.(((....))).))) were, in that order, 50.2 °C and -22.7 kcal/mol.
Consider GGGTATCGAAAGATGCCC (((.(((....))).))), for which the Tm in data set [1] came out at 58.2 °C. Besides, in data set [2], the folding enthalpy is -58.7 kcal/mol.
For the sequence GGGTATGAAAATACCC ((((((....)))))), in data set [1], the Tm was 57.6 °C. In addition, the folding enthalpy in data set [2] is -35.4 kcal/mol.
For the sequence GGGTATGGAAACATACCC (((((((....))))))), in data set [1], the Tm is 62.6 °C. Besides, the folding enthalpy in data set [2] is -44 kcal/mol.
Consider GGGTATGGAAACATATCC ((.((((....)))).)), for which the Tm in data set [1] worked out at 44.2 °C. The folding enthalpy in data set [2] was -39.3 kcal/mol.
The matching figures for GGGTATGGAAACGTATCC ((.((.(....).)).)): 30.5 °C and -19.8 kcal/mol.
GGGTCACGAAAGTGCCC (((.(((....)))))): the Tm in data set [1] was 58.5 °C. Besides, the folding enthalpy in data set [2] is -39.9 kcal/mol.
Consider GGGTCAGAAATGACCC ((((((....)))))), for which the Tm in data set [1] was 65.1 °C. For the same sequence, in data set [2], the folding enthalpy is -34.5 kcal/mol.
Take GGGTCAGGAAACCGACCC (((((.(....).))))): in data set [1], the Tm came out at 52.7 °C. For the same sequence, in data set [2], the folding enthalpy is -37.3 kcal/mol.
For GGGTCCGAAAGGAAACCC ((((((....)))..))), the Tm in data set [1] is 50.2 °C. In data set [2], the folding enthalpy is -22.8 kcal/mol.
The matching figures for GGGTCCGAAAGGAAGCCC ((((((....)))..))): 46.9 °C and -18.8 kcal/mol.
Regarding GGGTCCGAAAGGACGCCC ((((((....)))..))), the Tm in data set [1] worked out at 48.9 °C. Moreover, the folding enthalpy in data set [2] was -10.3 kcal/mol.
Consider GGGTCCGAAAGGATCCCC ((((((....)))..))), for which, in data set [1], the Tm stood at 60.5 °C. For the same sequence, in data set [2], the folding enthalpy was -14.6 kcal/mol.
As to GGGTCCGGAAACGAACCC ((((.((....)).)))), in data set [1], the Tm stood at 49 °C. For the same sequence, the folding enthalpy in data set [2] is -31.9 kcal/mol.
For the sequence GGGTCGACGAAAGTCCCC (((..(((....)))))), the Tm in data set [1] came to 38.7 °C. Moreover, the folding enthalpy in data set [2] was -17.7 kcal/mol.
The like results for GGGTCGGGAAACCGATCC ((.((((....)))).)) were, in that order, 57.4 °C and -47.4 kcal/mol.
Regarding GGGTCTCGAAAGAGCCC (((.(((....)))))), the Tm in data set [1] was found to be 58.2 °C. The folding enthalpy in data set [2] is -32 kcal/mol.
The matching figures for GGGTCTCGAAAGAGGCCC (((.(((....))).))): 67.7 °C and -29.1 kcal/mol.
The matching figures for GGGTCTGGAAACAGATCC ((.((((....)))).)): 51.9 °C and -43.7 kcal/mol.
GGGTGACGAAAGTCCCCC (((.(((....))).))): the Tm in data set [1] was 57.9 °C. Also, the folding enthalpy in data set [2] is -28.2 kcal/mol.
With GGGTGAGGAAACTTACCC ((((.((....)).)))), the Tm in data set [1] came out at 47.7 °C. Further, the folding enthalpy in data set [2] is -35.7 kcal/mol.
For the sequence GGGTGCGAAAGCAACCC ((((((....))).))), the Tm in data set [1] worked out at 68.5 °C. For the same sequence, the folding enthalpy in data set [2] is -18.9 kcal/mol.
The like results for GGGTGCGAAAGCATCCCC ((((((....)))..))) were, in that order, 64.3 °C and -13.4 kcal/mol.
The matching figures for GGGTGGCGAAAGCCCCCC (((.(((....))).))): 65 °C and -17.4 kcal/mol.
The matching figures for GGGTGGGGAAACCCGCCC (((.(((....))).))): 67.3 °C and -33.6 kcal/mol.
In the case of GGGTGTGAAAACACCC ((((((....)))))), the Tm in data set [1] was 69 °C. Besides, the folding enthalpy in data set [2] is -34.4 kcal/mol.
In the case of GGGTGTGGAAACATGCCC (((..((....))..))), the Tm in data set [1] amounted to 47.7 °C. In addition, the folding enthalpy in data set [2] was -28.4 kcal/mol.
The like results for GGGTTACGAAAGTACCCC (((.(((....))).))) were, in that order, 52.1 °C and -22.9 kcal/mol.
For the sequence GGGTTAGGAAACTAACTC (.(((((....))))).), the Tm in data set [1] turned out to be 42.3 °C. The folding enthalpy in data set [2] was -25.8 kcal/mol.
The matching figures for GGGTTATCGAAAGATCCC (((..(((....)))))): 34.9 °C and -24.3 kcal/mol.
The like results for GGGTTCCGAAAGGACCC (((.(((....)))))) were, in that order, 58.1 °C and -31.6 kcal/mol.
On to GGGTTCGAAAGAAAACCC ((((((....)))..))), for which, in data set [1], the Tm is 42.2 °C. Further, the folding enthalpy in data set [2] was -23.8 kcal/mol.
As for GGGTTCGAAAGAAATCCC ((((((....)))..))), in data set [1], the Tm amounted to 33.6 °C. Besides, in data set [2], the folding enthalpy was -21.3 kcal/mol.
The matching figures for GGGTTCGAAAGAAGCCC ((((((....))).))): 55.7 °C and -24.1 kcal/mol.
GGGTTCGCGAAAGCGCCC (((..(((....)))))): the Tm in data set [1] is 43.6 °C. In data set [2], the folding enthalpy was -15.3 kcal/mol.
As to GGGTTCGGAAACGAATCC ((.((((....)))).)), the Tm in data set [1] stood at 53.7 °C. In data set [2], the folding enthalpy is -44 kcal/mol.
The like results for GGGTTCGGAAACGAGCTC (.(.(((....))).).) were, in that order, 37.8 °C and -24 kcal/mol.
The matching figures for GGGTTGGGAAACCAATCC ((.((((....)))).)): 50.8 °C and -32.8 kcal/mol.
The matching figures for GGGTTGGGAAACCAGCTC (.(.(((....))).).): 36.1 °C and -18.6 kcal/mol.
As to GGTAAATCGAAAGATACC (((..(((....)))))), in data set [1], the Tm stood at 30.4 °C. The folding enthalpy in data set [2] is -15.1 kcal/mol.
The like results for GGTAACCGAAAGGTAACC (((.(((....))).))) were, in that order, 50.8 °C and -20.8 kcal/mol.
The matching figures for GGTAACCGAAAGGTGACC (((.(((....))).))): 55.4 °C and -36.3 kcal/mol.
The matching figures for GGTAACGAAAGTTACACC ((((((....)))..))): 43.5 °C and -13.9 kcal/mol.
In the case of GGTAACGAAAGTTATACC ((((((....)))..))), in data set [1], the Tm came out at 32.6 °C. Moreover, in data set [2], the folding enthalpy is -22.1 kcal/mol.
The matching figures for GGTAACGAAAGTTCCACC ((((((....)))..))): 33.3 °C and -12.3 kcal/mol.
Regarding GGTAACGAAAGTTCTACC ((((((....)))..))), the Tm in data set [1] turned out to be 28.2 °C. In addition, the folding enthalpy in data set [2] was -13.9 kcal/mol.
In the case of GGTAACGAAAGTTTACC ((((((....))).))), the Tm in data set [1] worked out at 43.3 °C. Besides, the folding enthalpy in data set [2] is -22.4 kcal/mol.
Regarding GGTAACGAAAGTTTGACC ((((((....)))..))), the Tm in data set [1] worked out at 28.9 °C. Moreover, the folding enthalpy in data set [2] is -19.4 kcal/mol.
The like results for GGTAACGGAAACGTCACC (((.(((....))).))) were, in that order, 42.8 °C and -32 kcal/mol.
Turning to GGTAACTCGAAAGAGACC (((..(((....)))))), the Tm in data set [1] came to 31.3 °C. In data set [2], the folding enthalpy is -14.5 kcal/mol.
Regarding GGTAAGCGAAAGCTGACC (((.(((....))).))), the Tm in data set [1] amounted to 58.4 °C. Also, the folding enthalpy in data set [2] is -26.2 kcal/mol.
Regarding GGTAAGGGAAACTTTACC (((((.(....).))))), the Tm in data set [1] was 36.4 °C. In addition, in data set [2], the folding enthalpy is -21.3 kcal/mol.
With GGTAATCGAAAGATACC (((.(((....)))))), in data set [1], the Tm turned out to be 40.5 °C. The folding enthalpy in data set [2] is -27.2 kcal/mol.
In the case of GGTAATGGAAACATTACC (((((((....))))))), in data set [1], the Tm stood at 55.9 °C. In addition, the folding enthalpy in data set [2] is -42.8 kcal/mol.
The like results for GGTACACGAAAGTGAACC (((.(((....))).))) were, in that order, 53.9 °C and -36.8 kcal/mol.
The matching figures for GGTACACGAAAGTGGACC (((.(((....))).))): 67.2 °C and -38.2 kcal/mol.
The matching figures for GGTACCACGAAAGTGACC (((..(((....)))))): 30.1 °C and -13.4 kcal/mol.
Turning to GGTACCCGAAAGGGAACC (((.(((....))).))), in data set [1], the Tm is 59.7 °C. In addition, the folding enthalpy in data set [2] is -26.8 kcal/mol.
With GGTACCGGAAACGATACC ((((.((....)).)))), the Tm in data set [1] is 42.7 °C. Also, the folding enthalpy in data set [2] is -31.9 kcal/mol.
The matching figures for GGTACCGGAAACGGTGTC (..((((....))))..): 36.7 °C and -13.4 kcal/mol.
Consider GGTACGGGAAACTGTGCC ((.((.(....).)).)), for which the Tm in data set [1] worked out at 43.1 °C. Also, the folding enthalpy in data set [2] is -31.2 kcal/mol.
As for GGTACTGGAAACAGCACC (((.(((....))).))), the Tm in data set [1] came out at 43.9 °C. Also, in data set [2], the folding enthalpy is -29.3 kcal/mol.
Consider GGTACTGGAAACGGTACC (((((.(....).))))), for which the Tm in data set [1] was found to be 50.4 °C. Also, in data set [2], the folding enthalpy is -40.9 kcal/mol.
The like results for GGTAGAGGAAACTCTACC (((((((....))))))) were, in that order, 57.8 °C and -46.8 kcal/mol.
The like results for GGTAGAGGAAACTCTGCC ((.((((....)))).)) were, in that order, 49.2 °C and -34.2 kcal/mol.
Consider GGTAGCCCGAAAGGGACC (((..(((....)))))), for which, in data set [1], the Tm was 33.6 °C. Further, in data set [2], the folding enthalpy was -12.6 kcal/mol.
The matching figures for GGTAGCGAAAGCTGCACC ((((((....)))..))): 39 °C and -13.2 kcal/mol.
As for GGTAGCGAAAGCTGGACC ((((((....)))..))), the Tm in data set [1] stood at 37.4 °C. In data set [2], the folding enthalpy was -12.6 kcal/mol.
The like results for GGTAGCGAAAGCTTAACC ((((((....)))..))) were, in that order, 38.1 °C and -16.7 kcal/mol.
The like results for GGTAGCGCGAAAGCGACC (((..(((....)))))) were, in that order, 40 °C and -13.3 kcal/mol.
The matching figures for GGTAGCGGAAACGCTGCC ((.((((....)))).)): 62.5 °C and -37.9 kcal/mol.
For the sequence GGTAGCGGAAACGCTGTC (..((((....))))..), in data set [1], the Tm is 34.8 °C. Further, the folding enthalpy in data set [2] is -13.4 kcal/mol.
